Only some compounds are listed: those with a hit (about 3.5% of all), similar ones and a draw of the others.
PGC1a acetyl inh = PGC1a acetylation modulation, inhibitor mode; U2OS PGC1a acetylation, AlphaScreen anti-acetyl-lysine; with virally co-expressed GCN5 acetyltransferase; inhibition, % at 15.6 µM; 0.17% of 350,000 active;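 active = every replicate shows inhibition of at least 40%; inconclusive = mean inhibition at least 40% but some replicate below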
Env fusion inh = HIV envelope-mediated fusion inhibition; HeLa-JRFL Env/CEM21 cell fusion, luciferase; inhibition, % at 12.3 µM; 1.1% of 360,000 active;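 active = mean replicate inhibition score of at least 50 and every replicate individually at or above 50; inconclusive = only one of the two criteria met; inactive = mean below 50 and not all replicates reaching 50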
Ecoli rRNA inh = selective bacterial rRNA inhibition in E. coli. E. coli WT GFP vs humanized-ribosome RFP mutants, fluorescence, 24 h; stronger effect = lower value; DMSO median 0, no signal -100. GFP signal change (wild-type ribosome), % (no concentration beside the values). 1.6% of 350,000 active. AID 720706;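 active = significant combined selectivity score with lowered wild-type GFP, culture density cut under 30%, mutant RFP and density less affected; inactive = any of these conditions unmet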
DENV2 CPE = protects cells from dengue virus 2 cytopathic effect; CPE inhibition, % at 9.99 µM; DENV2-infected cells, cytopathic effect rescue, plate reader; AID 651640; 1.7% of 350,000 active; in the data active = CPE inhibition above about 20%, passing the limit was not always enough; inconclusive = no clear call, values can overlap the other calls; tested in BHK-21 cells
PglD inh = PglD (C. jejuni) enzyme inhibition. purified PglD enzyme, DTNB colorimetric CoA detection. 0.098% of 360,000 active. inhibition, % at 12.5 µM; in the data active = inhibition above about 16%, passing the limit was not always enough; inconclusive = no clear call, values can overlap the other calls
FN deposition inh = fibronectin deposition inhibition | AID 743247 | AH1F fibroblasts, Alexa488-fibronectin deposition fluorescence, overnight | inhibition, % at 12.6 µM | 0.086% of 350,000 active;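 active = mean inhibition across replicates of 30% or more, regardless of how many single replicates reach that level; inconclusive = mean under 30% yet at least half of replicates reach 30%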
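Material: AH1F fibroblast monolayer depositing Alexa488-labelled fibronectin into matrix / Amount: 10000 AH1F cells per well / Signal: fluorescence 485/525 nm / Medium: DMEM, 2% serum / Compound: single dose, pinned / Incubation: 1 h cell adhesion before compound, then overnight fibronectin incubation / Reagent: Alexa488-FN, 24 nM final / Read-out: inhibition of fibronectin deposition signal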
Numbers stand for hits; 0 = inactive; ? = inconclusive; - = no result given.

SMILES	PGC1a acetyl inh	Env fusion inh	Ecoli rRNA inh	DENV2 CPE	PglD inh	FN deposition inh
O=C(NCCN1CCOCC1)C(=O)NCC1OCCN1S(=O)(=O)c1ccc(Cl)cc1 (stereo not drawn)	-	0	0	79	0	0
C[C@@H]1CN([C@@H](C)CO)C(=O)Cc2cc(NC(=O)c3ccncc3)ccc2O[C@@H]1CN(C)Cc1ccc(C(F)(F)F)cc1	0	0	0	31	0	0
O=C(C[C@@H]1CC[C@H]2[C@@H](COC[C@@H](O)CN2Cc2cc(F)ccc2F)O1)NCc1ccccc1	0	-	0	0	0	0
COc1ccccc1NC(=O)N[C@@H]1CC[C@@H](CCNS(=O)(=O)c2ccc(Cl)cc2)O[C@H]1CO	0	0	0	20	0	0
Cc1c(C(=O)NCc2cccnc2)oc2ccc(S(=O)(=O)N3CC(C)CC(C)C3)cc12 (stereo not drawn)	0	0	0	21	0	0
C[C@@H]1CN([C@@H](C)CO)C(=O)Cc2cc(NC(=O)C3CC3)ccc2O[C@@H]1CN(C)S(=O)(=O)c1cccs1	0	0	0	0	0	-
CNC[C@@H]1Oc2ccc(NS(C)(=O)=O)cc2C(=O)N([C@H](C)CO)C[C@@H]1C	0	0	0	0	0	-
CC(C)C#Cc1ccc2c(c1)O[C@@H](CN(C)Cc1cncnc1)[C@@H](C)CN([C@@H](C)CO)S2(=O)=O	0	0	0	0	0	0
CCC(=O)N(C)C[C@H]1Oc2ncc(C#CC(C)(C)O)cc2C(=O)N([C@H](C)CO)C[C@@H]1C	0	0	0	0	0	0
Cc1ccc(C(C(=O)NC2CCCC2)N(C(=O)c2csnn2)C2CCCC2)o1 (stereo not drawn)	0	0	0	-	0	0
Cc1ccc(Cn2ncc3c(N4CCN(Cc5ccc(Cl)cc5)CC4)ncnc32)cc1	0	96	-	-	0	0
O=C(C1CCCC1)N1C[C@@H]2[C@H](c3ccccc31)[C@H](CO)N2C(=O)c1cccnc1	0	-	0	0	0	-
Cn1cnc(S(=O)(=O)N2CC[C@@H]3[C@@H](CO)Nc4ccc(-c5cccc(F)c5)cc4[C@@H]32)c1	0	-	0	0	0	0
Cc1ccc(NC(=S)NCC(C)CSc2ccc(Cl)cc2)cc1 (stereo not drawn)	0	0	-27	0	-	0
COc1ccc(CNC(=O)C[C@@H]2CC[C@H](NC(=O)CN(C)C)[C@H](CO)O2)cc1	0	0	0	0	0	0
CN1C(=O)c2cc(NC(=O)C3CCCC3)ccc2OC[C@H]2O[C@H](CC(=O)NCCc3ccncc3)CC[C@H]21	0	-	0	165.6	-	0
COc1ccc2[nH]c(=O)c(CN(Cc3cccs3)Cc3nnnn3Cc3ccccc3)cc2c1	-	98.2	-	-	0	0
CC1=Nc2ccccc2N=C(NC(=O)CN2CCN(c3ccccc3)CC2)C1c1ccccc1 (stereo not drawn)	86.1	0	0	0	-	0
C[C@H](CO)N1C[C@H](C)[C@@H](CN(C)C(=O)Nc2cccc(C(F)(F)F)c2)OCc2ccccc2-c2c(n(C)c3ccccc23)C1=O	0	-	0	0	-	0
CCOC(=O)[C@]12CCCC=C1N(Cc1ccccc1)C(=O)[C@H](CC(=O)NCCCOC)C2	-	59.5	0	0	-	0
CC1(c2nnnn2Cc2ccccc2)CCC(=O)N1CCCN1CCOCC1 (stereo not drawn)	-	0	0	0	-	0
CN(C)c1ccc2c(c1)[C@@H]1C[C@@H](CC(=O)NCc3ccc(-c4ccccc4)cc3)O[C@@H](CO)[C@@H]1O2	0	-	0	0	-	0
CN1C(=O)c2cc(NS(C)(=O)=O)ccc2OC[C@H]2O[C@H](CC(=O)O)CC[C@H]21	0	-	0	0	0	0
O=C(CN1CCOCC1)N1CC[C@@H]2[C@@H](CO)Nc3ccc(Br)cc3[C@@H]21	0	-	0	0	0	0
Cc1ccc(-n2nc(C)c(Sc3ccccc3[N+](=O)[O-])c2N)cc1	-	0	-42	0	-	0
SMILES	PGC1a acetyl inh	Env fusion inh	Ecoli rRNA inh	DENV2 CPE	PglD inh	FN deposition inh
O=[N+]([O-])c1cc([N+](=O)[O-])c(Oc2cc(Cl)cc(Cl)c2)cc1NN1CCCCC1	0	0	0	?	0	0
C[C@H]1CN([C@@H](C)CO)C(=O)Cc2cc(NC(=O)c3ccncc3)ccc2O[C@H]1CN(C)Cc1ccc(C(F)(F)F)cc1	0	0	0	0	0	0
C[C@@H]1CN([C@H](C)CO)C(=O)c2cccc(NC(=O)NC3CCCCC3)c2O[C@@H]1CN(C)C(=O)Nc1ccc2c(c1)OCO2	0	0	0	0	0	-
CC(C)(O)C#Cc1ccc([C@H]2[C@H]3CN(C(=O)c4ccc(F)cc4)CCCCN3[C@H]2CO)cc1	0	-	0	0	0	-
N#Cc1ccc(CN2CCN(C(=O)CC(NC(=O)c3ccccc3)c3ccccc3)CC2)cc1 (stereo not drawn)	-	0	0	63	0	0
COc1ccccc1-c1cc2nc(NCCc3ccncc3)ccn2n1	0	0	-17	0	0	-
COc1cccc(C2Oc3ccccc3C3CC(c4cccs4)=NN32)c1 (stereo not drawn)	0	0	-29	81	0	0
CN1C(=O)c2cc(NS(=O)(=O)c3ccccc3Cl)ccc2OC[C@H]2O[C@@H](CC(=O)O)CC[C@H]21	0	0	0	0	0	0
C[C@@H]1CCCCO[C@H](CN(C)C(=O)Nc2cccc3ccccc23)[C@H](C)CN([C@@H](C)CO)C(=O)c2cc(NC(=O)Nc3cccc4ccccc34)ccc2O1	0	0	0	0	0	0
C[C@@H]1CN([C@H](C)CO)C(=O)c2cc(NS(=O)(=O)c3cn(C)cn3)ccc2O[C@@H](C)CCCCO[C@H]1CN(C)S(=O)(=O)c1ccc(F)cc1	0	-	0	0	-	0
O=C(Nc1ccc2c(c1)OCCO2)C1c2ccccc2OCC(=O)N1Cc1ccc2c(c1)OCO2 (stereo not drawn)	-	0	0	0	-	0
O=C(Nc1cccc(Cl)c1)N1C[C@@H]2[C@H](c3ccccc31)[C@@H](CO)N2C(=O)c1ccncc1	0	-	0	0	0	-
CC1=C(C(=O)OCc2ccccc2)C(c2ccc(Br)cc2)NC(=O)N1CCCCCC(=O)O (stereo not drawn)	-	0	-26	0	0	0
O=C(N/N=C/c1ccccc1O)C(=O)N1CCCCCC1	-	0	-25	0	0	0
Cc1nc2sccn2c1-c1csc(NCc2ccccc2)n1	0	95	-	-	0	0
Cc1ccc2c(c1)OC(=O)CC2c1ccccc1 (stereo not drawn)	0	-	-	-	0	0
Cc1ccc(S(=O)(=O)Nc2ccccc2C(C(=O)OC(C)(C)C)C(=O)OC(C)(C)C)cc1	-	57.4	0	0	-	0
O=C(c1cccc(F)c1)N1CCCCN2[C@H](CO)[C@@H](c3ccc(C#CC4(O)CCCC4)cc3)[C@@H]2C1	0	-	0	0	0	0
